From ChEMBL document CHEMBL3098049, “Concise synthesis and biological evaluation of 2-Aroyl-5-amino benzo[b]thiophene derivatives as a novel class of potent antimitotic agents” (J Med Chem, 2013)
Calls of active or inactive are those of the source. The calls are words filed in the database; no cut-off is given here.

How the values were obtained:
HeLa = assay: Cytotoxicity against human HeLa cells assessed as growth inhibition after 48 hrs by coulter counting analysis; assay type: functional, cell-based
[1] = Cytotoxicity against human CEM/0 cells assessed as growth inhibition after 48 hrs by coulter counting analysis; assay type: functional, cell-based; conditions: CCRF-CEM
[2] = Cytotoxicity against human Molt4/C8 cells assessed as growth inhibition after 48 hrs by coulter counting analysis; assay type: functional, cell-based; conditions: MOLT-4, 48 h
Outline: (§1)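 Cells suspended at (3−5) × 10⁵ cells/mL and mixed 1:1 with compound dilutions. Incubated 48 h at 37 °C, counted with a Coulter counter. IC₅₀ = concentration inhibiting proliferation by 50%. Mean of at least three independent experiments.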

L1210 = assay: Cytotoxicity against mouse L1210 cells assessed as growth inhibition after 48 hrs by coulter counting analysis; assay type: functional, cell-based; conditions: L1210, 48 h; outline: as §1
[3] = Cytotoxicity against mouse FM3A/0 cells assessed as growth inhibition after 48 hrs by coulter counting analysis; assay type: functional, cell-based; conditions: FM3A/0, 48 h
Tubulin (Homo sapiens) [4] = target: T1, Tubulin (Homo sapiens) (UniProt P68371+Q9H4B7+P0DPH7+P68366+Q13509+Q71U36+P04350+Q3ZCM7+P07437+P68363+Q9BQE3+Q6PEY2+Q13885+Q9BVA1+Q9BUF5); assay: Displacement of [3H]-colchicine from tubulin (unknown origin) at 5 uM after 10 mins relative to control; assay type: protein-complex assay
[5] = Inhibition of bovine brain tubulin polymerization preincubated for 15 mins followed by GTP addition measured for 20 mins by turbidometric analysis; parameters: species or system Bos taurus
MNNG-HOS [6] = assay: Antitumor activity against human MNNG-HOS cells xenografted in Balb/c-nu mouse assessed as reduction in tumor weight at 50 mg/kg, ip administered once every 3 days for 9 days measured after day 18; assay type: functional, organism-based; parameters: dose 50 mg/kg; conditions: HOS-TE85
Outline: (§2)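 MNNG/HOS osteosarcoma cells grown to exponential phase, suspended in FBS-free MEM (10⁷ cells/mL), 0.1 mL injected into back hypodermis of nude mice. At ~100 mm³, 12 mice randomised to three groups (vehicle, CA-4P in isotonic saline, test in 5% DMSO/olive oil). 50 mg/kg ip at 0.01 mL/g on days 0, 3, 6, 9. Tumour volume and body weight tracked; tumours excised and weighed day 18; […].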

MNNG-HOS [7] = assay: Antitumor activity against human MNNG-HOS cells xenografted in Balb/c-nu mouse assessed as tumor growth inhibition at 50 mg/kg, ip administered once every 3 days for 9 days measured on day 18 relative to vehicle-treated control; assay type: functional; conditions: HOS-TE85, ip, route intraperitoneal, read-out: TGI; outline: as §2
Tubulin (Homo sapiens) [8] = target: T1, Tubulin (Homo sapiens); assay: Displacement of [3H]-colchicine from tubulin (unknown origin) at 1 uM after 10 mins relative to control; assay type: protein-complex assay

Compound	IC50 (HeLa) [nM]	IC50 [1] [nM]	IC50 [2] [nM]	IC50 (L1210) [nM]	IC50 [3] [nM]	inhibition (Tubulin (Homo sapiens) [4]) [%]	IC50 [5] [nM]	Activity (MNNG-HOS [6])	inhibition in vivo at 50 mg/kg (MNNG-HOS [7]) [%]	inhibition (Tubulin (Homo sapiens) [8]) [%]
COc1cc(C(=O)c2cc3cc(NC(=O)CBr)cc(OC)c3s2)cc(OC)c1OC	220	340	360	420	250					
COc1cc(C(=O)c2cc3cc(N)ccc3s2)cc(OC)c1OC	13	11	18	0.78	2.8	65	3200			
C=C(Br)C(=O)Nc1ccc2sc(C(=O)c3cc(OC)c(OC)c(OC)c3)cc2c1	700	140	270	75	170					
C=C(Br)C(=O)Nc1cc(OC)c2sc(C(=O)c3cc(OC)c(OC)c(OC)c3)cc2c1	760	260	280	96	200					
COc1cc(C(=O)c2cc3cc(NC(=O)CI)cc(OC)c3s2)cc(OC)c1OC	200	310	330	410	370					
COc1cc(C(=O)c2cc3cc(NC(=O)CCl)cc(OC)c3s2)cc(OC)c1OC	100	72	78		200					
COc1cc(C(=O)c2sc3c(OC)cccc3c2N)cc(OC)c1OC						39	2100			
COc1cc(C(=O)c2sc3ccc(N)cc3c2C)cc(OC)c1OC	100	72	100	8	200	78	1300			
COc1ccc(/C=C\c2cc(OC)c(OC)c(OC)c2)cc1OP(=O)(O)O [FOSBRETABULIN DISODIUM]								Active	32	
COc1cc(C(=O)c2cc3cc(NC(=O)CI)ccc3s2)cc(OC)c1OC	1500		330	1400	2100					
COc1cc(C(=O)c2sc3c(OC)cc(N)cc3c2C)cc(OC)c1OC	13		14	12	15	95	480			90
COc1cc(C(=O)c2cc3cc(NC(C)=O)cc(OC)c3s2)cc(OC)c1OC	69		98		340					
COc1cc(C(=O)c2sc3ccccc3c2N)cc(OC)c1OC						39	4200			
COc1cc(C(=O)c2cc3cc(N(C)C)cc(OC)c3s2)cc(OC)c1OC	360		980		1100					
COc1ccc(C(=O)c2cc3cc(N)cc(OC)c3s2)cc1OC	1600	1400	1700	1900	2200					
COc1cc(C(=O)c2cc3cc(NC(=O)CBr)ccc3s2)cc(OC)c1OC	1600	260	960	1400	1700					
CNc1cc(OC)c2sc(C(=O)c3cc(OC)c(OC)c(OC)c3)cc2c1	66		74	67	190					
COc1cc2sc(C(=O)c3cc(OC)c(OC)c(OC)c3)c(C)c2cc1N		19	16	19	17	95	680			83
COc1ccc(C(=O)c2cc3cc(N)cc(OC)c3s2)cc1		6100	6500	> 10000	> 10000					
